Laboratory results as given in ChEMBL document CHEMBL4145448, “Broad activity of diphenyleneiodonium analogues against Mycobacterium tuberculosis, malaria parasites and bacterial pathogens” (Eur J Med Chem, 2018).

How the values were obtained:
[1] = Selectivity index, ratio of CC50 for human HepG2 cells in presence of 1% FBS to MIC for Escherichia coli N4149; assay type: toxicity; settings: read-out: Selectivity Index
Pseudomonas aeruginosa [2] = assay: Antibacterial activity against Pseudomonas aeruginosa ATCC 27853 after 18 hrs by broth microdilution method; assay type: functional; settings: ATCC 27853, 18 h
Method in brief: (§1)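 Broth microdilution per CLSI in cation-adjusted Mueller-Hinton broth. 100 µL inoculum (~10^6 cfu/mL in CaMHB) mixed with 100 µL CaMHB containing compound, 0 to 128 µM. Incubated 18 h at 37 °C. MIC taken as the lowest concentration with no visible growth. Polymyxin B served as positive control. Isolates were stored at -80 °C in tryptone soy broth with 20% glycerol.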

Klebsiella pneumoniae [3] = assay: Antibacterial activity against Klebsiella pneumoniae isolate M320445 after 18 hrs by broth microdilution method; assay type: functional; settings: isolate M320445, 18 h; method in brief: as §1
Escherichia coli [4] = assay: Antibacterial activity against Escherichia coli N2381 after 18 hrs by broth microdilution method; assay type: functional; settings: N2381, 18 h; method in brief: as §1
Staphylococcus aureus [5] = assay: Antibacterial activity against vancomycin-resistant Staphylococcus aureus ATCC 700699 after 18 hrs by broth microdilution method; assay type: functional; settings: ATCC 700699, 18 h; method in brief: as §1
Klebsiella pneumoniae [6] = assay: Antibacterial activity against Klebsiella pneumoniae ATCC 13883 after 18 hrs by broth microdilution method; assay type: functional; settings: ATCC 13883, 18 h; method in brief: as §1
[7] = Selectivity index, ratio of CC50 for human HepG2 cells in presence of 1% FBS to MIC for Klebsiella pneumoniae isolate M320445; assay type: toxicity; settings: read-out: Selectivity Index
Plasmodium falciparum = assay: Growth inhibition of CQ-sensitive GFP-fused Plasmodium falciparum D10 after 90 hrs by ethidium bromide staining based flow cytometry; assay type: functional, organism-based; settings: D10, 90 h
Method in brief: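 Parasites cultured in human O+ erythrocytes in RPMI-HEPES pH 7.4 with hypoxanthine, NaHCO3, gentamicin and 0.5% Albumax II under 1% O2/4% CO2 at 37 °C. Synchronised to rings with heparin plus sorbitol. Set up at 1% parasitaemia and 1% haematocrit with 10x compound added. Cultured 90 h to next-cycle trophozoites. Stained with 10 µg/mL ethidium bromide for 1 h, washed, parasitaemia counted by flow cytometry with GFP gating.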

[8] = Selectivity index, ratio of CC50 for human HepG2 cells in presence of 1% FBS to MIC for Klebsiella pneumoniae isolate 1; assay type: toxicity; settings: read-out: Selectivity Index
Pseudomonas aeruginosa [9] = assay: Antibacterial activity against Pseudomonas aeruginosa isolate 912 after 18 hrs by broth microdilution method; assay type: functional; settings: isolate 912, 18 h; method in brief: as §1
Acinetobacter baumannii [10] = assay: Antibacterial activity against Acinetobacter baumannii isolate 246-01-C after 18 hrs by broth microdilution method; assay type: functional; method in brief: as §1
Staphylococcus aureus [11] = assay: Antibacterial activity against vancomycin-intermediate Staphylococcus aureus ATCC 700698 after 18 hrs by broth microdilution method; assay type: functional; settings: ATCC 700698, 18 h; method in brief: as §1
[12] = Selectivity index, ratio of CC50 for human HepG2 cells in presence of 1% FBS to MIC for vancomycin-resistant Enterococcus faecium ATCC 700221; assay type: toxicity; settings: read-out: Selectivity Index
Method in brief: (§2)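 Selectivity index is CC50 (1% FBS) divided by MIC. […] They then got compound at 300 to 0.14 µM (3-fold steps) for 24 h at 37 °C, 5% CO2. Resazurin (10 µM, 2 h) was read at ex/em 560/590 in duplicate wells. For MIC, CLSI broth microdilution was run in CaMHB with ~10^6 cfu/mL inoculum and 0–128 µM compound.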

[13] = Selectivity index, ratio of CC50 for human HepG2 cells in presence of 1% FBS to MIC for Klebsiella pneumoniae isolate 248-33-D; assay type: toxicity; settings: read-out: Selectivity Index
[14] = Selectivity index, ratio of CC50 for human HepG2 cells in presence of 1% FBS to MIC for methicillin-resistant Staphylococcus aureus ATCC 43300; assay type: toxicity; settings: read-out: Selectivity Index; method in brief: as §2
[15] = Selectivity index, ratio of CC50 for human HepG2 cells in presence of 1% FBS to MIC for Acinetobacter baumannii ATCC 17978; assay type: toxicity; settings: read-out: Selectivity Index
[16] = Selectivity index, ratio of CC50 for human HepG2 cells in presence of 1% FBS to MIC for Acinetobacter baumannii isolate 246-01-C; assay type: toxicity; settings: read-out: Selectivity Index
[17] = Selectivity index, ratio of CC50 for human HepG2 cells in presence of 1% FBS to MIC for Pseudomonas aeruginosa ATCC 27853; assay type: toxicity; settings: read-out: Selectivity Index; method in brief: as §2
Pseudomonas aeruginosa [18] = assay: Antibacterial activity against Pseudomonas aeruginosa isolate M146201 after 18 hrs by broth microdilution method; assay type: functional; settings: isolate M146201, 18 h; method in brief: as §1
Acinetobacter baumannii [19] = assay: Antibacterial activity against Acinetobacter baumannii ATCC 19606 after 18 hrs by broth microdilution method; assay type: functional; settings: ATCC 19606 = CIP 70.34 = JCM 6841, 18 h; method in brief: as §1
[20] = Selectivity index, ratio of CC50 for human HepG2 cells in presence of 1% FBS to MIC for Pseudomonas aeruginosa isolate 18878B klon 1; assay type: toxicity; settings: read-out: Selectivity Index; method in brief: as §2
[21] = Selectivity index, ratio of CC50 for human HepG2 cells in presence of 1% FBS to MIC for Acinetobacter baumannii ATCC 19606 col10; assay type: toxicity; settings: read-out: Selectivity Index
Enterococcus faecium = assay: Antibacterial activity against vancomycin-resistant Enterococcus faecium ATCC 700221 after 18 hrs by broth microdilution method; assay type: functional; settings: ATCC 700221, 18 h; method in brief: as §1
[22] = Selectivity index, ratio of CC50 for human HepG2 cells in presence of 1% FBS to IC50 for CQ-sensitive GFP-fused Plasmodium falciparum D10; assay type: toxicity; settings: read-out: Ratio IC50
[23] = Cytotoxicity against human HepG2 cells after 24 hrs in presence of 1% FBS by resazurin dye based assay; assay type: cell-based
Method in brief: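 HepG2 cells seeded at 4000/well in DMEM with 1% FBS and allowed to attach for 24 h at 37 °C, 5% CO2. Compounds added from 300 to 0.14 µM in 3-fold steps and incubated 24 h. 10 µM resazurin added for 2 h, fluorescence read at ex/em 560/590. Percent viability computed relative to untreated and negative controls, duplicate wells.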

Pseudomonas aeruginosa [24] = assay: Antibacterial activity against Pseudomonas aeruginosa isolate 19147nm after 18 hrs by broth microdilution method; assay type: functional; method in brief: as §1
Klebsiella pneumoniae [25] = assay: Antibacterial activity against Klebsiella pneumoniae isolate 224-11-C after 18 hrs by broth microdilution method; assay type: functional; method in brief: as §1
[26] = Selectivity index, ratio of CC50 for human HepG2 cells in presence of 1% FBS to MIC for Escherichia coli N11281; assay type: toxicity; settings: read-out: Selectivity Index
Escherichia coli [27] = assay: Antibacterial activity against Escherichia coli N11281 after 18 hrs by broth microdilution method; assay type: functional; settings: N11281, 18 h; method in brief: as §1
[28] = Selectivity index, ratio of CC50 for human HepG2 cells in presence of 1% FBS to MIC for vancomycin-intermediate Staphylococcus aureus ATCC 700698; assay type: toxicity; settings: read-out: Selectivity Index; method in brief: as §2
Acinetobacter baumannii [29] = assay: Antibacterial activity against Acinetobacter baumannii ATCC 19606 col10 after 18 hrs by broth microdilution method; assay type: functional; settings: ATCC 19606 = CIP 70.34 = JCM 6841 col10, 18 h; method in brief: as §1
[30] = Selectivity index, ratio of CC50 for human HepG2 cells in presence of 1% FBS to MIC for Pseudomonas aeruginosa isolate 912; assay type: toxicity; settings: read-out: Selectivity Index; method in brief: as §2
[31] = Selectivity index, ratio of CC50 for human HepG2 cells in presence of 1% FBS to MIC for Pseudomonas aeruginosa isolate M146201; assay type: toxicity; settings: read-out: Selectivity Index; method in brief: as §2

SMILES	selectivity ratio [1]	MIC (Pseudomonas aeruginosa [2]) [µM]	MIC (Klebsiella pneumoniae [3]) [µM]	MIC (Escherichia coli [4]) [µM]	MIC (Staphylococcus aureus [5]) [µM]	MIC (Klebsiella pneumoniae [6]) [µM]	selectivity ratio [7]	IC50 (Plasmodium falciparum) [nM]	selectivity ratio [8]	MIC (Pseudomonas aeruginosa [9]) [µM]	MIC (Acinetobacter baumannii [10]) [µM]	MIC (Staphylococcus aureus [11]) [µM]	selectivity ratio [12]	selectivity ratio [13]	selectivity ratio [14]	selectivity ratio [15]	selectivity ratio [16]	selectivity ratio [17]	MIC (Pseudomonas aeruginosa [18]) [µM]	MIC (Acinetobacter baumannii [19]) [µM]	further results
Cc1ccc2c(c1)-c1ccccc1[I+]2	> 0.52	> 73	72	72	18	72	0.52	80	> 0.52	9	9	18	8.3	0.52	4.2	4.2	4.2	> 0.52	36	18	selectivity ratio [20]: 4.2; selectivity ratio [21]: 4.2; MIC (Enterococcus faecium): 4.5 µM; selectivity ratio [22]: 500; CC50 at 24 h [23]: 37500 nM; MIC (Pseudomonas aeruginosa [24]): 9 µM; MIC (Klebsiella pneumoniae [25]): > 72 µM; selectivity ratio [26]: 0.52; MIC (Escherichia coli [27]): 72 µM; selectivity ratio [28]: 2.2; MIC (Acinetobacter baumannii [29]): 9 µM; selectivity ratio [30]: 4.2; selectivity ratio [31]: 1
Clc1cccc2c1-c1ccccc1[I+]2	1.2	< 0.27	8.6	0.54	1.1	4.3	0.08	50	0.08	< 0.27	< 0.27	2.3	< 2.4	0.08	0.61	< 2.4	< 2.4	< 2.4	0.54	< 0.27	selectivity ratio [20]: < 2.4; selectivity ratio [21]: < 2.4; MIC (Enterococcus faecium): < 0.27 µM; selectivity ratio [22]: 13; CC50 at 24 h [23]: 660 nM; MIC (Pseudomonas aeruginosa [24]): < 0.27 µM; MIC (Klebsiella pneumoniae [25]): 8.6 µM; selectivity ratio [26]: 0.31; MIC (Escherichia coli [27]): 2.2 µM; selectivity ratio [28]: 0.29; MIC (Acinetobacter baumannii [29]): < 0.27 µM; selectivity ratio [30]: < 2.4; selectivity ratio [31]: 1.2
COc1ccc2c(c1)-c1ccccc1[I+]2	> 0.29	> 70	70	> 70	35	70	0.29	100	> 0.29	8.7	35	35	4.6	> 0.29	1.5	1.2	0.58	> 0.29	70	35	selectivity ratio [20]: 0.58; selectivity ratio [21]: 2.3; MIC (Enterococcus faecium): 4.4 µM; selectivity ratio [22]: 213; CC50 at 24 h [23]: 20200 nM; MIC (Pseudomonas aeruginosa [24]): 18 µM; MIC (Klebsiella pneumoniae [25]): > 70 µM; selectivity ratio [26]: > 0.29; MIC (Escherichia coli [27]): > 70 µM; selectivity ratio [28]: 0.58; MIC (Acinetobacter baumannii [29]): 8.7 µM; selectivity ratio [30]: 2.3; selectivity ratio [31]: 0.29
Fc1cccc2c1-c1ccccc1[I+]2	4.2	2.2	9	1.1	2.2	4.5	0.51	50	0.51	4.5	< 0.28	2.2	8.2	0.51	2.1	8.2	< 16	2.1	1.1	0.56	selectivity ratio [20]: < 16; selectivity ratio [21]: 8.2; MIC (Enterococcus faecium): 0.56 µM; selectivity ratio [22]: 96; CC50 at 24 h [23]: 4600 nM; MIC (Pseudomonas aeruginosa [24]): < 0.28 µM; MIC (Klebsiella pneumoniae [25]): 9 µM; selectivity ratio [26]: 1; MIC (Escherichia coli [27]): 4.5 µM; selectivity ratio [28]: 2.1; MIC (Acinetobacter baumannii [29]): 0.56 µM; selectivity ratio [30]: 1; selectivity ratio [31]: 4.1
